In ChEMBL document CHEMBL4627282, “Synthesis of guggulsterone derivatives as potential anti-austerity agents against PANC-1 human pancreatic cancer cells” (Bioorg Med Chem Lett, 2020):
Activity calls are given as the source filed them. The rule behind the calls is not given here.

What was measured:
PANC-1 [1] = assay: Anti-austerity activity against human PANC1 cells assessed as cell killing incubated in nutrient deprived medium; assay type: functional
Procedure, shortened: (§1)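 PANC-1 cells were exposed to a concentration series in nutrient-deprived medium (NDM; no glucose, amino acids or serum) and, in parallel, in complete DMEM. Survival was plotted against log concentration, and PC50, the concentration preferentially cytotoxic under starvation, was read from the curve.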

PANC-1 [2] = assay: Cytotoxicity against human PANC1 cells incubated in normal DMEM medium; assay type: cell-based; procedure, shortened: as §1
PANC-1 [3] = assay: Selectivity index, ratio of IC50 for human PANC1 cells incubated in normal DMEM medium to PC50 for human PANC1 cells incubated in nutrient-deprived medium
PANC-1 [4] = assay: Inhibition of cell migration in human PANC1 cells at 5 uM incubated in nutrient deprived medium measured every 10 mins for 24 hrs by live cell imaging analysis; assay type: functional, cell-based
PANC-1 [5] = assay: Induction of cell death in human PANC1 cells assessed as cell shrinkage at 5 uM incubated in nutrient deprived medium measured every 10 mins for 12 hrs by live cell imaging analysis; assay type: functional, cell-based
PANC-1 [6] = assay: Induction of cell death in human PANC1 cells assessed as swelling of cells at 5 uM incubated in nutrient deprived medium measured every 10 mins for 12 hrs by live cell imaging analysis; assay type: functional, cell-based
PANC-1 [7] = assay: Induction of cell death in human PANC1 cells assessed as leakage of cytoplasmic content at 5 uM incubated in nutrient deprived medium measured every 10 mins for 12 hrs by live cell imaging analysis; assay type: functional, cell-based
PANC-1 [8] = assay: Induction of cell death in human PANC1 cells assessed as rounded cell morphology at 5 uM incubated for 24 hrs in nutrient deprived medium by ethidium bromide and acridine orange dye based phase contrast microscopy; assay type: functional
Procedure, shortened: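 PANC-1 cells treated in NDM for 24 h, then double-stained with ethidium bromide and acridine orange. They were imaged in fluorescence (green for live, red for dead or dying) and phase-contrast modes on a digital microscope, and morphology was judged against untreated controls.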

PANC-1 [9] = assay: Inhibition of colony formation in human PANC1 cells at 50 uM incubated for 10 days in nutrient deprived medium by crystal violet staining based assay; assay type: functional, cell-based
PANC-1 [10] = assay: Inhibition of colony formation in human PANC1 cells incubated for 10 days in DMEM by crystal violet staining based assay
PANC-1 [11] = assay: Inhibition of cell migration in human PANC1 cells at 3 uM incubated in nutrient deprived medium measured every 10 mins for 24 hrs by live cell imaging analysis; assay type: functional, cell-based
Procedure, shortened: (§2)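 Cells were treated in NDM in a stage-top incubator at 37 °C under 5% CO2. Phase-contrast images were captured every 10 min for 24 h on a digital imaging system with a 10× objective. Cell mobility, shrinkage, swelling and leakage of cytoplasm were scored from the time-lapse record.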

PANC-1 [12] = assay: Induction of cell death in human PANC1 cells assessed as cell shrinkage at 3 uM incubated in nutrient deprived medium measured every 10 mins […] by live cell imaging analysis; assay type: functional, cell-based; procedure, shortened: as §2
PANC-1 [13] = assay: Induction of cell death in human PANC1 cells assessed as swelling of cells at 3 uM incubated in nutrient deprived medium measured every 10 mins for […] by live cell imaging analysis; assay type: functional, cell-based; procedure, shortened: as §2
PANC-1 [14] = assay: Induction of cell death in human PANC1 cells assessed as leakage of cytoplasmic content at 3 uM incubated in nutrient deprived medium measured every 10 mins for […] by live cell imaging analysis; assay type: functional, cell-based; procedure, shortened: as §2
PANC-1 [15] = assay: Induction of cell death in human PANC1 cells assessed as rounded cell morphology at 3 uM incubated for 24 hrs in nutrient deprived medium by ethidium bromide and acridine orange dye based phase contrast microscopy; assay type: functional
Procedure, shortened: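 PANC-1 cells were held in NDM for 24 h with compound, alongside untreated controls, then double-stained with acridine orange and ethidium bromide. Imaging was in fluorescence (green AO marks live cells, red EB marks dead or dying cells) and in phase-contrast mode to assess morphology.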

PANC-1 [16] = assay: Inhibition of colony formation in human PANC1 cells at 1.25 uM incubated for 10 days in DMEM by crystal violet staining based assay; conditions: PANC-1, 240 h

Row | SMILES | PC50 (PANC-1 [1]) | IC50 (PANC-1 [2]) | further results
1 | C/C=C1\C(=O)C[C@H]2[C@@H]3CCC4=CC(=O)CC[C@]4(C)[C@H]3CC[C@]12C [GUGGULSTERONE] | 37 µM | 42 µM | –
2 | C/C=C1/C(=O)C[C@H]2[C@@H]3CCC4=CC(=O)CC[C@]4(C)[C@H]3CC[C@]12C [E-GUGGULSTERONE] | 42 µM | > 100 µM | –
3 | COCCC/C=C1/C(=O)C[C@H]2[C@@H]3CCC4=CC(=O)CC[C@]4(C)[C@H]3CC[C@]12C | 52 µM | > 100 µM | –
4 | CC/C=C1\C(=O)C[C@H]2[C@@H]3CCC4=CC(=O)CC[C@]4(C)[C@H]3CC[C@]12C | 17 µM | > 100 µM | –
5 | CC/C=C1/C(=O)C[C@H]2[C@@H]3CCC4=CC(=O)CC[C@]4(C)[C@H]3CC[C@]12C | 50 µM | > 100 µM | –
6 | C/C=C1/C(=O)C[C@H]2[C@@H]3CC[C@H]4CC(=O)CC[C@]4(C)[C@H]3CC[C@]12C | >100 µM | > 100 µM | –
7 | COc1cc(C[C@H]2C(=O)OC[C@@H]2Cc2ccc(OC)c(OC)c2)ccc1O [ARCTIGENIN] | 0.8 µM | – | –
8 | CC=C1CC[C@H]2[C@@H]3CCC4=CC(=O)CC[C@]4(C)[C@H]3CC[C@]12C (mixture of isomers) | – | > 100 µM | Activity (PANC-1 [1]): Dose-dependent effect; Ratio (PANC-1 [3]): 34; inhibition (PANC-1 [4]): Active; Activity (PANC-1 [5]): Active; Activity (PANC-1 [6]): Active; Activity (PANC-1 [7]): Active; Activity (PANC-1 [8]): Active; inhibition (PANC-1 [9]): Active; inhibition (PANC-1 [10]): Dose-dependent effect
9 | CC[C@H]1C(=O)C[C@H]2[C@@H]3CC[C@H]4CC(=O)CC[C@]4(C)[C@H]3CC[C@]12C | 18 µM | > 100 µM | –
10 | CCC/C=C1\C(=O)C[C@H]2[C@@H]3CCC4=CC(=O)CC[C@]4(C)[C@H]3CC[C@]12C | 18 µM | > 100 µM | –
11 | CCC/C=C1/C(=O)C[C@H]2[C@@H]3CCC4=CC(=O)CC[C@]4(C)[C@H]3CC[C@]12C | 14 µM | > 100 µM | –
12 | C=C1C(=O)C[C@H]2[C@@H]3CCC4=CC(=O)CC[C@]4(C)[C@H]3CC[C@]12C | 1.6 µM | 11 µM | Activity (PANC-1 [1]): Dose-dependent effect; Ratio (PANC-1 [3]): 6.5; inhibition (PANC-1 [11]): Active; Activity (PANC-1 [12]): Active; Activity (PANC-1 [13]): Active; Activity (PANC-1 [14]): Active; Activity (PANC-1 [15]): Active; inhibition (PANC-1 [10]): Dose-dependent effect; inhibition at 1.25 µM (PANC-1 [16]): 100%
